Hsp70 activator: Hsp70 transcriptional activation, primary screen; activation, % at 10 µM; HeLa Hsp70 promoter luciferase reporter, luminescence; scaled: vehicle 0, proteasome-inhibitor control 100%; 200,000 compounds, 0.04% hits;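 active = activation above the mean across all tested compounds plus 3 SD, cutoff set per campaign, cut at about 5.5% in these data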
MT stabilizer: stabilizes microtubules in HeLa cells; HeLa tubulin immunostaining HCS, 24 h; share of cells brighter than vehicle mean+2SD; % tubulin-high responders, % at 10 µM; 200,000 compounds, 0.83% hits;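 active = plate Z-score above 3 for both tubulin-high and condensed-nucleus cell shares, with cell loss under 80%, at 10 µM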;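 also: anti alpha tubulin signal scored within the nucleus-defined area of each cell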
TLR9-MyD88 block: inhibitors of human TLR9-MyD88 binding | Q9NR96+Q99836 | CHO BLA complementation TLR9-MyD88, CCF4 FRET ratio | inhibition, % at 4.98 µM | 340,000 compounds, 0.21% hits | AID 504734;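 active = inhibition above the mean over all tested compounds plus 3 SD, cut at about 21% in these data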
Target sequence (Q99836 whole entry, looked up): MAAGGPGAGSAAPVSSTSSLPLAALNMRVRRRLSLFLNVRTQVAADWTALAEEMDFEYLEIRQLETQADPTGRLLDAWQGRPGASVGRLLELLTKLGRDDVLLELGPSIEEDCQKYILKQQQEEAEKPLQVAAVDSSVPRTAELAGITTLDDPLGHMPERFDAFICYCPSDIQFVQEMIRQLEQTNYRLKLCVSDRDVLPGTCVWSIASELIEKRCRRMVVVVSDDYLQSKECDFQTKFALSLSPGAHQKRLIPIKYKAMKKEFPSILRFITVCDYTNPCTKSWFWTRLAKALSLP
Target sequence (Q9NR96 whole entry, looked up): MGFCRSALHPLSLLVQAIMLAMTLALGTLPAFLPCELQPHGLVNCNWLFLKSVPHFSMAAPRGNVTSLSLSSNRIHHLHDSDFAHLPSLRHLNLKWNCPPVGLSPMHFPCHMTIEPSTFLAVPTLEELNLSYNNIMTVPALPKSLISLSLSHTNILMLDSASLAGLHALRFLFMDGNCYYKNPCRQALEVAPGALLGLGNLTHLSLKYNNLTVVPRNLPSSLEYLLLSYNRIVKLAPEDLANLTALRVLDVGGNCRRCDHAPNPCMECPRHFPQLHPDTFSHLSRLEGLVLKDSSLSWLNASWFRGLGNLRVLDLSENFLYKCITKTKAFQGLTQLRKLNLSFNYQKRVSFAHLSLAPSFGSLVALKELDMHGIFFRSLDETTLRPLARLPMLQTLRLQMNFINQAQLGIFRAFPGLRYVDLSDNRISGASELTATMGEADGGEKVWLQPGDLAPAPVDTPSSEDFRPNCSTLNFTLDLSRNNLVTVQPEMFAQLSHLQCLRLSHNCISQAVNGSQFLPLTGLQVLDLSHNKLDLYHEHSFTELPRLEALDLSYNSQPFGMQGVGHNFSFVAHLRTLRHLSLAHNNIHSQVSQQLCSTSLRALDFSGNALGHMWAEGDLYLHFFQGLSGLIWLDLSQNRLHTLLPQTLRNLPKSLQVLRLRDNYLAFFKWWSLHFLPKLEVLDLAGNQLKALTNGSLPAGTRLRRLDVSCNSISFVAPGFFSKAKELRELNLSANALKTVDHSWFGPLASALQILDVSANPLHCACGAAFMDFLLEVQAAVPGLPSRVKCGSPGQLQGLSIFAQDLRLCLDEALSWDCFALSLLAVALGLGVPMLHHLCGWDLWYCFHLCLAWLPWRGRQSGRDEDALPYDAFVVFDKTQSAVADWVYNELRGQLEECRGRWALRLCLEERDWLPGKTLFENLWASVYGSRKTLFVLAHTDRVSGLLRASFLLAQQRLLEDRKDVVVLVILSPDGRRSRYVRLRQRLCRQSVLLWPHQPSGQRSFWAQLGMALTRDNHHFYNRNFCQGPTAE
bCat nuc transl: modulators of beta-catenin nuclear translocation | HeLa beta-catenin nuclear translocation, immunofluorescence imaging | nuclear translocation activity, % at 5 µM | 190,000 compounds, 0.3% hits;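 active = nuclear translocation activity above 50% at 5 µM, with a well cell count of 50 or more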;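 also: per-cell ratio of nuclear to cytoplasmic median beta-catenin stain intensity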
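Test system: human HeLa cell line; Doses: 5 µM primary, 0.02–20 µM confirmation; Incubation: 24 h compound exposure, 37°C; Detection: beta-catenin immunofluorescence imaging with DAPI; Read-out: beta-catenin nuclear/cytoplasmic ratio, % activation.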
TLR4 MyD88 comp: inhibitors of human TLR4-MyD88 binding. O00206+Q99836. AID 861. inhibition, % at 8.4 µM. 200,000 compounds, 0.18% hits. HeLa CL3-4 TLR4/MyD88 BLA complementation, FRET ratio; in the data active = inhibition above about 25%
NOD2 RIPK2 PPI: blocks binding of human NOD2 to RIPK2; 360,000 compounds, 0.38% hits; CHO BLA complementation NOD2-RIPK2, CCF4 ratio; inhibition, % at 4.98 µM; in the data active = inhibition above about 21%
Each line names hits and unclear results; the compound was inactive in the other large screens; ! = not confirmed by another sample. Rows were chosen to be rich in hits. Some 1% of all compounds tested hit in one or more screens of this group.

Cn1nc2c3cc(F)ccc3n(Cc3ccc(F)cc3)cc-2c1=O	none (no result: Hsp70 activator, MT stabilizer, bCat nuc transl, TLR4 MyD88 comp)
COc1ccc(/C=C/C(=O)NC(=S)NNC(=O)c2ccco2)cc1	MT stabilizer 33
Cc1ccc(N=Nc2c(N)[nH]n3c(=O)cc(C)nc23)cc1	none
O=C(c1cccc([N+](=O)[O-])c1)N1CCN(c2cccc(Cl)c2)CC1	MT stabilizer 27
CCN(CC)c1ccc(NC(=O)c2ccc3c(c2)c(C)c(C)n3C)cc1	MT stabilizer 14 (no result: bCat nuc transl)
C/C(=N\NC(=O)c1nnn(-c2nonc2N)c1CN1CCC(C)CC1)c1ccc(Br)cc1	none (no result: Hsp70 activator, MT stabilizer, bCat nuc transl, TLR4 MyD88 comp)
COc1ccc(Oc2nc(SC)nc3ccsc23)cc1	none (no result: bCat nuc transl)
COc1ccccc1NC(=O)c1ccccc1NC(=O)c1cccs1	none (no result: Hsp70 activator, MT stabilizer, bCat nuc transl, TLR4 MyD88 comp)
CSCCOC(=O)C1=C(C)NC(=O)NC1c1ccc2c(c1)OCO2 (stereo unspecified)	none (no result: Hsp70 activator, MT stabilizer, bCat nuc transl, TLR4 MyD88 comp)
COc1cc(-c2onc3ccc(Br)cc23)cc(OC)c1OC	MT stabilizer 7.7
CCOC(=O)c1oc2ccc(S(=O)(=O)n3nc(-c4ccc(C)cc4)cc3N)cc2c1C	none (no result: bCat nuc transl)
Cn1c2c(c(=O)n(C)c1=O)C(c1ccc(Br)cc1)C(C#N)=C(N)N2 (stereo unspecified)	none (no result: Hsp70 activator, MT stabilizer, bCat nuc transl, TLR4 MyD88 comp)
Cc1ccc(S(=O)(=O)N2CCCC2)cc1C(=O)NCCOc1ccccc1	none (no result: Hsp70 activator, MT stabilizer, bCat nuc transl, TLR4 MyD88 comp)
CCOC(=O)COc1cc(-n2c(=S)[nH]c3cc(OC)c(OC)cc3c2=O)c(Cl)cc1Cl	MT stabilizer 9.2
CC1=C([N+](=O)[O-])C(c2cccc(Br)c2)C2=C(N1)c1ccccc1C2=O (stereo unspecified)	MT stabilizer 11
COc1ccc(/C=N/NC(=O)CCn2cnc(-c3ccccc3)c2-c2ccccc2)cc1	bCat nuc transl 60
CCc1cc2c(=O)c(-c3ccc4c(c3)OCCO4)c(C)oc2cc1OS(C)(=O)=O	MT stabilizer 11
Cc1ccc(N/N=C(\Cc2nc3ccccc3[nH]2)c2ccccc2)cc1	bCat nuc transl 107
O=C(/C=C/c1ccccc1[N+](=O)[O-])c1ccccc1Br	MT stabilizer 29
COc1cc(C(=O)N/N=C(\C)c2ccc3c(c2)OCO3)cc(OC)c1OC	MT stabilizer 20
Cc1ccc(C=NNc2nc3c([nH]2)c(=O)n(C)c(=O)n3C)cc1	none (no result: Hsp70 activator, MT stabilizer, bCat nuc transl, TLR4 MyD88 comp)
O=C(Nc1ccccc1-c1ccccc1)c1ccccc1Br	none (no result: Hsp70 activator, MT stabilizer, bCat nuc transl, TLR4 MyD88 comp)
Cc1ccc(C(=O)/C=C/c2ccccc2[N+](=O)[O-])cc1	none
O=C(/C=C/[C@H]1O[C@@H](n2ccc(=O)[nH]c2=O)[C@H](O)[C@@H]1O)NCCCc1ccccc1	none (no result: Hsp70 activator, MT stabilizer, TLR9-MyD88 block, bCat nuc transl, TLR4 MyD88 comp)
CCC(C)Sc1cc(-c2nc3ccc(C)cn3c2NCc2ccccc2)ccc1OC (stereo unspecified)	NOD2 RIPK2 PPI 27! (no result: Hsp70 activator, MT stabilizer, bCat nuc transl, TLR4 MyD88 comp)
Cc1c(C)n(C)c2ccc(C(=O)NCCCN3CCCC3)cc12	none (no result: Hsp70 activator, MT stabilizer, bCat nuc transl, TLR4 MyD88 comp)
O=c1oc2ccccc2c(Nc2ccc3ccccc3c2)c1[N+](=O)[O-]	MT stabilizer 46
O=C(CNc1cccc2ccccc12)N/N=C/c1ccc[nH]1	none (no result: Hsp70 activator, MT stabilizer, TLR4 MyD88 comp)
COC(=O)c1cc(C(=O)N2CCOCC2)cc([N+](=O)[O-])c1	none
CCN(CC)CCCNC1=C(Cl)C(=O)c2ccccc2C1=O	MT stabilizer 43
O=C(c1ccccc1-c1ccccc1)N1CCN(c2ccccn2)CC1	MT stabilizer 43, bCat nuc transl 66
CCn1ncc(C2=NOC(C(=O)NCc3ccc(Cl)cc3)C2)c1C (stereo unspecified)	bCat nuc transl 278
O=C(N/N=C/c1ccc(Cl)cc1)c1n[nH]c2c1CCCC2	bCat nuc transl 100 (no result: Hsp70 activator, MT stabilizer, TLR4 MyD88 comp)
Cc1ccc2nc(-c3cccc(SC4CCCCC4)c3)c(NC3CCCCC3)n2c1	none (no result: Hsp70 activator, MT stabilizer, bCat nuc transl, TLR4 MyD88 comp)
C=CCCC(=O)Nc1nc(C)c(-c2csc(Nc3cc(OC)ccc3OC)n2)s1	MT stabilizer 31, bCat nuc transl 70
COc1ccc(N2CC(O)=C(c3nc4ccccc4s3)C2=N)cc1	none
CCc1cc(=O)oc2c(C)c(OS(C)(=O)=O)ccc12	none (no result: bCat nuc transl)
Oc1ccc(O)c(Cc2nc3ccccc3s2)c1	MT stabilizer 13
Oc1ccccc1OCc1nc2ccccc2s1	none

High-throughput results: PubChem, several laboratories
